Measured values from different studies.
Each line is one published result; the experiments were not run side by side.
Target: Prostaglandin G/H synthase 1 (PTGS1, Ovis aries, UniProt P05979)
Read-out: enzyme activity
Action: inhibitor
Residues used in one study (P05979 25-600): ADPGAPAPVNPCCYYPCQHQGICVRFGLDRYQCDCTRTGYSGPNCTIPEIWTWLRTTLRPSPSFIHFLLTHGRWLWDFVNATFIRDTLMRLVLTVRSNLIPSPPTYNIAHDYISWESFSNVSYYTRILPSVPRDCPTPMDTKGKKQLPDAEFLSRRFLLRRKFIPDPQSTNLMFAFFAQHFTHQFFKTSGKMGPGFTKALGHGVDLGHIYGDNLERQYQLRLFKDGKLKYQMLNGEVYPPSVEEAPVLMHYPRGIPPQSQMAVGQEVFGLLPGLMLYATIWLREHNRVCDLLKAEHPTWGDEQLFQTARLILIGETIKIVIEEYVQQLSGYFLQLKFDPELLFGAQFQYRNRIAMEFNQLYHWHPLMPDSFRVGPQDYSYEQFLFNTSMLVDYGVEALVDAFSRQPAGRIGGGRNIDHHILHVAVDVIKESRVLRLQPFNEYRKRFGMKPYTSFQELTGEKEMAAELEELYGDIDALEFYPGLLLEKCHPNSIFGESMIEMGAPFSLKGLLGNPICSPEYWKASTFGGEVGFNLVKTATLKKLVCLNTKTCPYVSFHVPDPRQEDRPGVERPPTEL

Structure (SMILES) | method | IC50 [µM]
COc1ccc(Nc2c(-c3ccc(S(C)(=O)=O)cc3)nc3cc(C)ccn23)cc1 | fluorescence | 29.7
COc1ccccc1-c1ccc([N+](=O)[O-])cc1 | absorbance | 8.79
COc1ccc(-c2nn(-c3ccc(S(C)(=O)=O)cc3)cc2C=N/N=c2\[nH]c(-c3ccc([N+](=O)[O-])cc3)cs2)cc1 |  | 23.2
Cc1ccc(/C=C2\C=C(CC(=O)O)c3cc(F)ccc32)cc1 |  | 3.2
CS(=O)(=O)c1ccc(-c2ncc(Cl)cc2-c2nc3ccccc3s2)cc1 | absorbance | > 100
Cc1ccc(Nc2c(-c3ccc(S(C)(=O)=O)cc3)nc3ccccn23)cc1 | fluorescence | 23.1
COc1ccc(F)c(-c2ccccc2OC)c1 | absorbance | 8.23
Cc1cccn2c(Nc3ccc(Cl)cc3)c(-c3ccc(S(C)(=O)=O)cc3)nc12 | fluorescence | 29.4
CSc1ccc(/C=C2\C=C(CC(=O)NS(=O)(=O)c3ccc(Cl)s3)c3cc(F)ccc32)cc1 |  | 2
COc1ccc(Nc2c(-c3ccc(S(C)(=O)=O)cc3)nc3c(C)cccn23)cc1 | fluorescence | 30
COc1ccc(F)c(-c2ccccc2F)c1 | absorbance | 9.98
CS(=O)(=O)c1ccc(-n2cc(/C=N/N=c3\[nH]c(-c4ccc(Br)cc4)cs3)c(-c3ccc(Br)cc3)n2)cc1 |  | 9.42
CSc1ccc(/C=C2\C=C(CC(=O)NS(=O)(=O)C(F)(F)F)c3cc(F)ccc32)cc1 |  | 0.7 to 1
Cc1ccc(-c2nc3ccccc3s2)c(-c2ccc(S(C)(=O)=O)cc2)c1 | absorbance | > 100
O=[N+]([O-])c1cccc(-c2ccccc2F)c1F | absorbance | 10.2
CS(=O)(=O)c1ccc(-c2nc3ccccn3c2Nc2ccc(F)cc2)cc1 | fluorescence | 23.8
CS(=O)(=O)c1ccc(-n2cc(C=N/N=c3\[nH]c(-c4ccc(Br)cc4)cs3)c(-c3ccc([N+](=O)[O-])cc3)n2)cc1 |  | 68.2
C[C@@H]1O[C@@H](O[C@H]2[C@H](Oc3c(-c4ccc(O)cc4)oc4cc(O)cc(O)c4c3=O)O[C@H](CO[C@@H]3O[C@H](CO)[C@@H](O)[C@H](O)[C@H]3O)[C@@H](O)[C@@H]2O)[C@H](O)[C@H](O)[C@H]1O | absorbance | 21.8
CS(=O)(=O)c1ccc(-c2nc3ccccn3c2Nc2ccc(Cl)cc2)cc1 | fluorescence | 34.3
NS(=O)(=O)c1ccc(-c2ncc(Cl)cc2-c2nc3ccccc3s2)cc1 | absorbance | > 100
CS(=O)(=O)c1ccc(-n2cc(/C=N/N=c3\[nH]c(-c4ccc([N+](=O)[O-])cc4)cs3)c(-c3ccc([N+](=O)[O-])cc3)n2)cc1 |  | 38.5
CC(C(=O)O)c1cccc(C(=O)c2ccccc2)c1 (stereo not drawn) |  | 0.05
Cc1cccc2nc(-c3ccc(S(C)(=O)=O)cc3)c(Nc3ccc(F)cc3)n12 | fluorescence | 40.2
CS(=O)(=O)c1ccc(-n2cc(/C=N/N=c3\[nH]c(-c4ccc([N+](=O)[O-])cc4)cs3)c(-c3ccc(Br)cc3)n2)cc1 |  | 24.5
